Results: ChEMBL document CHEMBL1212862, “Role of 2',6'-dimethyl-l-tyrosine (Dmt) in some opioid lead compounds” (Bioorg Med Chem, 2010)

Assays:
[1] = biological target: Delta-type opioid receptor (Rattus norvegicus, UniProt P33533); experiment: Displacement of [3H]deltorphin 2 from delta opioid receptor in Sprague-Dawley rat brain P2 synaptosomal membrane
Outline: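 Equilibrium incubation 2.5 h at 23 °C. Filtration through glass fibre filters pre-soaked in 0.1% polyethylenimine, then three washes in ice-cold buffered 0.1% BSA. Ki by Cheng–Prusoff.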

Mu-type opioid receptor [2] = biological target: Mu-type opioid receptor (Rattus norvegicus, UniProt P33535); experiment: Displacement of [3H]DAMGO from mu opioid receptor in Sprague-Dawley rat brain P2 synaptosomal membrane
[3] = biological target: T1, Delta-type opioid receptor (Mus musculus, UniProt P32300); experiment: Antagonist activity at delta opioid receptor in mouse vas deference; assay type: functional; conditions: read-out: pA2 (converted)
Outline: (§1)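 Organ-bath tissue preparations in physiological buffer, pH 7.5, with electrically evoked contractions. Delta antagonism on mouse vas deferens measured against deltorphin II. Mu antagonism on male Hartley guinea pig ileum myenteric plexus longitudinal muscle measured against endomorphin-2. pA2 derived by the Kosterlitz and Watt method.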

Rattus norvegicus = species: Rattus norvegicus; experiment: Ratio of Ki for Sprague-Dawley rat mu opioid receptor to Ki for Sprague-Dawley rat delta opioid receptor
Mu-type opioid receptor [4] = biological target: T2, Mu-type opioid receptor (Cavia porcellus, UniProt P97266); experiment: Antagonist activity at mu opioid receptor in Hartley guinea pig small intestine; assay type: functional, tissue-based; conditions: read-out: pA2 (converted); outline: as §1
[5] = biological target: T1, Delta-type opioid receptor; experiment: Agonist activity at delta opioid receptor in mouse vas deference; assay type: functional
Outline: (§2)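 Isolated tissue assay in organ baths with balanced salt solution in physiological buffer, pH 7.5. Delta agonism measured on single mouse vas deferens, mu agonism on myenteric plexus longitudinal muscle strips (2–3 cm) from small intestine of male Hartley guinea pigs. Inhibition of electrically evoked contraction; IC50 (nM) from dose-response curves. DPDPE (MVD) and PL017 (GPI) run as internal standards. Mean ± SE of at least four tissue samples.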

Mu-type opioid receptor [6] = biological target: T2, Mu-type opioid receptor; experiment: Agonist activity at mu opioid receptor in Hartley guinea pig small intestine; assay type: functional, tissue-based; outline: as §2

Mu-type opioid receptor (Rattus norvegicus, UniProt P33535), sequence (P33535 whole entry): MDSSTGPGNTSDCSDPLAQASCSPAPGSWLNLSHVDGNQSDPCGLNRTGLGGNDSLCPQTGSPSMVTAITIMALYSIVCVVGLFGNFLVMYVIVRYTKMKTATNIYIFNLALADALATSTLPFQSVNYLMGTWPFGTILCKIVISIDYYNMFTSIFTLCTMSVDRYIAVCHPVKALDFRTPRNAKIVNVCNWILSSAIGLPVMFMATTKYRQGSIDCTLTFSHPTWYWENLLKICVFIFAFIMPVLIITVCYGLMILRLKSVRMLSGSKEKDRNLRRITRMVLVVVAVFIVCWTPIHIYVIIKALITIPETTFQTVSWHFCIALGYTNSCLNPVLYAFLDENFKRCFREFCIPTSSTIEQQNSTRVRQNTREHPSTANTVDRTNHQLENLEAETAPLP
T2 sequence (P97266 whole entry): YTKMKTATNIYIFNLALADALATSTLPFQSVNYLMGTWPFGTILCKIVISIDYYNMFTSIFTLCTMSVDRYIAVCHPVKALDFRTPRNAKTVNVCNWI
Delta-type opioid receptor (Rattus norvegicus, UniProt P33533), sequence (P33533 whole entry): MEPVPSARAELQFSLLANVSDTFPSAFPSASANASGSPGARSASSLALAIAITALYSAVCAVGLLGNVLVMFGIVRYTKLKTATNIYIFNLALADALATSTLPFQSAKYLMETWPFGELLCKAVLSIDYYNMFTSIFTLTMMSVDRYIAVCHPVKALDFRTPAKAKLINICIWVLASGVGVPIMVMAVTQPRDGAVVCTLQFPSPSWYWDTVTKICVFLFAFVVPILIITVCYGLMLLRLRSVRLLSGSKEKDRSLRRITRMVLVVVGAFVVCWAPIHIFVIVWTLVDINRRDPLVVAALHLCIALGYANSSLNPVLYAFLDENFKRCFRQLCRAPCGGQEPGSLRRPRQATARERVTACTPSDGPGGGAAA
T1 sequence (P32300 whole entry): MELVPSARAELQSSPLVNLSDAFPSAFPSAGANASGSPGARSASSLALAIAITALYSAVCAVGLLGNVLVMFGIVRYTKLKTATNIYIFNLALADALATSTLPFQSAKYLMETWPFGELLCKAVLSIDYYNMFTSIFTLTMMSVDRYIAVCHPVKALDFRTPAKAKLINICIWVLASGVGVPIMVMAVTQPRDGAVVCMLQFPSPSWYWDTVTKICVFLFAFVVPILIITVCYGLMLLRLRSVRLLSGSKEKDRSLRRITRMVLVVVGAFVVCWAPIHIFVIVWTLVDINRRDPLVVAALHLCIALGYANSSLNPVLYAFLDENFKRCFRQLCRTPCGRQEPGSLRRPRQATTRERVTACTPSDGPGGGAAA

| SMILES | Ki [1] | Ki (Mu-type opioid receptor [2]) | Kb [3] | Selectivity ratio (Rattus norvegicus) | Kb (Mu-type opioid receptor [4]) | IC50 [5] | IC50 (Mu-type opioid receptor [6]) |
| --- | --- | --- | --- | --- | --- | --- | --- |
| N[C@@H](Cc1ccc(O)cc1)C(=O)N1Cc2ccccc2C[C@H]1C(=O)N[C@@H](CC(=O)O)c1nc2ccccc2[nH]1 | 0.177 nM | 684 nM | 1.41 nM | 3860 | – | – | – |
| CN(C)[C@@H](Cc1ccc(O)cc1)C(=O)N1Cc2ccccc2C[C@H]1C(N)=O | 201 nM | 1450 nM | – | 7 | – | – | – |
| CN(C)[C@@H](Cc1c(F)cc(O)cc1F)C(=O)N1Cc2ccccc2C[C@H]1C(N)=O | 176 nM | 596 nM | – | 3 | – | – | – |
| Cc1cc(O)cc(C)c1C[C@@H](C(=O)N1Cc2ccccc2C[C@H]1C(=O)O)N(C)C | 0.118 nM | – | – | 20600 | 1580 nM | – | – |
| N[C@@H](Cc1c(F)cc(O)cc1F)C(=O)N1Cc2ccccc2C[C@H]1C(=O)NCc1nc2ccccc2[nH]1 | 1.01 nM | 54.5 nM | – | 54 | – | 67.3 nM | > 10000 nM |
| Cc1cc(O)cc(C)c1C[C@@H](C(=O)N1Cc2ccccc2C[C@H]1C(N)=O)N(C)C | 0.309 nM | 511 nM | 0.126 nM | 1660 | 501 nM | – | – |
| N[C@@H](Cc1ccc(O)cc1)C(=O)N1Cc2ccccc2C[C@H]1C(=O)NCc1nc2ccccc2[nH]1 | 0.913 nM | 66.9 nM | – | 73 | – | 50.1 nM | 4220 nM |
| N[C@@H](Cc1c(F)cc(O)cc1F)C(=O)N1Cc2ccccc2C[C@H]1C(=O)N[C@@H](CC(=O)O)c1nc2ccccc2[nH]1 | 0.162 nM | 225 nM | 1.12 nM | 1390 | – | – | – |
| CN(C)[C@@H](Cc1ccc(O)cc1)C(=O)N1Cc2ccccc2C[C@H]1C(=O)O | 34.8 nM | 1230 nM | – | 35 | – | – | – |
| CN(C)[C@@H](Cc1c(F)cc(O)cc1F)C(=O)N1Cc2ccccc2C[C@H]1C(=O)O | 29.2 nM | 573 nM | – | 20 | – | – | – |
